A short description of series [1]: Drug uptake in lysosomes of human Fa2N-4 cells assessed as inhibition of LysoTracker Red fluorescence after 30 mins. Format: ADME, cell-based, Lysosome. As to conditions: Fa2N-4, 0.5 h; call rule not given here.
Series [2] is described as follows: Drug uptake in lysosomes of human Fa2N-4 cells assessed as inhibition of LysoTracker Red fluorescence at 500 uM after 30 mins relative to control. Format: cell-based, Lysosome. Conditions: Fa2N-4 cells (lysosomes), probe LysoTracker Red. Summed up:
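Fa2N-4 cells at 50,000/well on collagen, rinsed with PBS. Drug (methanol stock diluted in supplemented modified Chee's medium; final 1–500 μM) with LysoTracker Red 50 nM final, 30 min, 37°C, triplicate. Cells PBS-rinsed and solubilised in acetonitrile. Fluorescence read at ex 530/em 590 nm. Medium kept for LDH release.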

The nature of series [3]: Drug uptake in lysosomes of human Fa2N-4 cells assessed as cellular partitioning measured per 10^6 cells at 1 uM after 5 mins by LC-MS analysis. Format: ADME, cell-based, Lysosome. Conditions: fa2n-4, 5 min. Summed up: (§1)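 Fa2N-4 cells, plated at 50,000/well on collagen in MFE with 10% newborn calf serum, switched to serum-free medium after attachment and used 36–48 h after plating. Substrate 1 μM in serum-free MFE, 37±1°C. Cells and substrate solution preincubated apart 5 min, then combined (± ammonium chloride 50 mM, nigericin 10 μM plus monensin 20 μM, or co-drug). Stopped with ice-cold PBS, washed, lysed in acetonitrile with internal standard, quantified by LC-MS/MS.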

Series [4] in a line: Drug uptake in lysosomes of human Fa2N-4 cells assessed as cellular partitioning measured per 10^6 cells at 1 uM after 5 mins by LC-MS analysis in presence of ammonium chloride. Format: ADME, cell-based, Lysosome. Conditions: fa2n-4, 5 min. The essentials:
as §1

The nature of series [5]: Drug uptake in lysosomes of human Fa2N-4 cells assessed as cellular partitioning at 1 uM preincubated with ammonium chloride followed by compound treatment measured after 5 mins by LC-MS analysis. Format: ADME, cell-based, Lysosome. As to conditions: fa2n-4, 5 min. The essentials:
(§2)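 Inhibitor is ammonium chloride 50 mM or chloroquine 200 μM. Three orders of addition: added together with substrate; added 5 min before substrate and left in; or added 5 min before substrate, then cells washed before substrate. Stopped with ice-cold PBS, acetonitrile lysis with internal standard, LC-MS/MS.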

Series [6] can be described thus: Drug uptake in lysosomes of human Fa2N-4 cells assessed as cellular partitioning at 1 uM after 5 mins by LC-MS analysis in presence of astemizole. Format: ADME, cell-based, Lysosome. Conditions: fa2n-4, 5 min. Summed up:
as §1

Series [7] can be described thus: Drug uptake in lysosomes of human Fa2N-4 cells assessed as cellular partitioning at 1 uM after 5 mins by LC-MS analysis in presence of ammonium chloride. Format: ADME, cell-based, Lysosome. Conditions: fa2n-4, 5 min. Summed up:
as §1

Series [8] can be described thus: Drug uptake in lysosomes of human Fa2N-4 cells assessed as cellular partitioning at 1 uM co-incubated with ammonium chloride for 5 mins by LC-MS analysis. Format: ADME, cell-based, Lysosome. As to conditions: fa2n-4, 5 min. Summed up:
as §1

The nature of series [9]: Drug uptake in lysosomes of human Fa2N-4 cells assessed as cellular partitioning at 1 uM after 5 mins by LC-MS analysis in presence of chloroquine. Conditions: fa2n-4, 5 min. Format: ADME, cell-based, Lysosome. Summed up:
as §2

A short description of series [10]: Drug uptake in lysosomes of human Fa2N-4 cells assessed as cellular partitioning at 1 uM after 5 mins by LC-MS analysis in presence of imipramine. Format: ADME, cell-based, Lysosome. As to conditions: fa2n-4, 5 min. Summed up:
as §1

Series [11] in a line: Drug uptake in lysosomes of human Fa2N-4 cells assessed as cellular partitioning at 1 uM after 5 mins by LC-MS analysis in presence of nigericin and monensin. Format: ADME, cell-based, Lysosome. As to conditions: fa2n-4, 5 min. Summed up:
as §1

Series [12] can be described thus: Drug uptake in lysosomes of human Fa2N-4 cells assessed as cellular partitioning at 1 uM preincubated with chloroquine for 5 mins followed by media washout and compound treatment measured after 5 mins by LC-MS analysis. Format: ADME, cell-based, Lysosome. As to conditions: fa2n-4, 5 min. The essentials: as §2
Series [13] is described as follows: Drug uptake in lysosomes of human Fa2N-4 cells assessed as cellular partitioning at 1 uM preincubated with ammonium chloride for 5 mins followed by media washout and compound treatment measured after 5 mins by LC-MS analysis. Format: ADME, cell-based, Lysosome. As to conditions: fa2n-4, 5 min. Summed up: as §2
A short description of series [14]: Drug uptake in lysosomes of human Fa2N-4 cells assessed as cellular partitioning at 1 uM after 5 mins by LC-MS analysis in presence of ammonium chloride, nigericin and monensin. Format: ADME, cell-based, Lysosome. Conditions: fa2n-4, 5 min. The essentials: as §1
Series [15] can be described thus: Drug uptake in lysosomes of human Fa2N-4 cells assessed as cellular partitioning at 1 uM up to 10 mins by LC-MS analysis. As to conditions: fa2n-4, 10 min. Format: ADME, cell-based, Lysosome. Summed up: as §1
A short description of series [16]: Drug uptake in lysosomes of human Fa2N-4 cells assessed as cellular partitioning at 1 uM measured at 10 mins by LC-MS analysis in presence of ammonium chloride. Conditions: fa2n-4, 10 min. Format: ADME, cell-based, Lysosome. Summed up:
as §1

Series [17] is described as follows: Drug uptake in lysosomes of human Fa2N-4 cells assessed as cellular partitioning at 1 uM after 5 mins by LC-MS analysis in presence of atorvastatin. Format: ADME, cell-based, Lysosome. As to conditions: fa2n-4, 5 min. The essentials: as §1
A short description of series [18]: Drug uptake in lysosomes of human Fa2N-4 cells assessed as cellular partitioning at 1 uM preincubated with chloroquine followed by compound treatment measured after 5 mins by LC-MS analysis. As to conditions: fa2n-4, 5 min. Format: ADME, cell-based, Lysosome. The essentials:
as §2

The nature of series [19]: Drug uptake in lysosomes of human Fa2N-4 cells assessed as cellular partitioning at 1 uM after 5 mins by LC-MS analysis in presence of diclofenac. Format: ADME, cell-based, Lysosome. Conditions: fa2n-4, 5 min. Summed up:
as §1

Series [20] is described as follows: Drug uptake in lysosomes of human Fa2N-4 cells assessed as cellular partitioning at 1 uM after 5 mins by LC-MS analysis in presence of dextromethorphan. Format: ADME, cell-based, Lysosome. Conditions: fa2n-4, 5 min. The essentials:
as §1

Series [21] can be described thus: Drug uptake in lysosomes of human Fa2N-4 cells assessed as cellular partitioning at 1 uM co-incubated with chloroquine for 5 mins by LC-MS analysis. Format: ADME, cell-based, Lysosome. As to conditions: fa2n-4, 5 min. Summed up: as §2
Series [22] is described as follows: Drug uptake in lysosomes of human Fa2N-4 cells assessed as cellular partitioning at 1 uM after 5 mins by LC-MS analysis in presence of rifampin. Format: ADME, cell-based, Lysosome. Conditions: fa2n-4, 5 min. The essentials: as §1

Consider 26 compounds from ChEMBL document CHEMBL3525994, “Lysosomal sequestration (trapping) of lipophilic amine (cationic amphiphilic) drugs in immortalized human hepatocytes (Fa2N-4 cells)” (Drug Metab Dispos, 2013).

Bounds are passed on as bounds.

As usually defined, the IC50 is the concentration that gives 50% inhibition. As to `CC(=O)Nc1ccc(O)cc1` [ACETAMINOPHEN], the 50% inhibitory concentration (IC50) in series [1] was over 500 µM.

As usually defined, the inhibition is the share of the control response that was lost under treatment. Consider `CCN(CC)Cc1cc(Nc2ccnc3cc(Cl)ccc23)ccc1O` [AMODIAQUINE], for which the IC50 in series [1] is over 500 µM. Also, in series [2], the inhibition at 0.5 h, 500 µM was over 25%.

Regarding `COc1ccc(CCN2CCC(Nc3nc4ccccc4n3Cc3ccc(F)cc3)CC2)cc1` [ASTEMIZOLE], the half-maximal inhibitory concentration (IC50) in [1] was determined as 110 µM.

Consider `CC(C)c1c(C(=O)Nc2ccccc2)c(-c2ccccc2)c(-c2ccc(F)cc2)n1CC[C@@H](O)C[C@@H](O)CC(=O)O` [ATORVASTATIN], for which, in series [1], the IC50 was over 500 µM. Further, the results for the Drug uptake in [3] and in series [4] were under 11 pmol and 34 pmol, respectively.

Consider `O=C(O)COCCN1CCN(C(c2ccccc2)c2ccc(Cl)cc2)CC1` (stereo not given) [CETIRIZINE], for which the IC50 in series [1] is over 500 µM.

As for `CCN(CC)CCCC(C)Nc1ccnc2cc(Cl)ccc12` (stereo not given) [CHLOROQUINE], the IC50 in [1] came to 220 µM.

With `CNCCCN1c2ccccc2CCc2ccccc21` [DESIPRAMINE], the IC50 in series [1] was 220 µM.

On to `COc1ccc2c(c1)[C@]13CCCC[C@@H]1[C@H](C2)N(C)CC3` [DEXTROMETHORPHAN], for which the IC50 in series [1] is over 500 µM. In series [2], the inhibition at 0.5 h, 500 µM was over 25%.

Turning to `O=C(O)Cc1ccccc1Nc1c(Cl)cccc1Cl` [DICLOFENAC], the IC50 in series [1] is over 500 µM.

For `C#Cc1cccc(Nc2ncnc3cc(OCCOC)c(OCCOC)cc23)c1` [ERLOTINIB], the half-maximal inhibitory concentration (IC50) in series [1] was over 500 µM.

Regarding `OC(Cn1cncn1)(Cn1cncn1)c1ccc(F)cc1F` [FLUCONAZOLE], in [1], the IC50 was over 500 µM.

Take `CNCCC(Oc1ccc(C(F)(F)F)cc1)c1ccccc1` (stereo not given) [FLUOXETINE]: in [1], the IC50 was 150 µM.

`CC(C)n1c(/C=C/C(O)CC(O)CC(=O)O)c(-c2ccc(F)cc2)c2ccccc21` (stereo not given) [FLUVASTATIN]: in [1], the IC50 was over 500 µM.

Consider `CC(C)Cc1ccc(C(C)C(=O)O)cc1` (stereo not given) [IBUPROFEN], for which the half-inhibitory concentration (IC50) in [1] is over 500 µM.

For `CN(C)CCCN1c2ccccc2CCc2ccccc21` [IMIPRAMINE], the IC50 in series [1] is 260 µM.

For the compound `CC(C(=O)O)c1cccc(C(=O)c2ccccc2)c1` (stereo not given) [KETOPROFEN], the IC50 in series [1] was over 500 µM.

Turning to `O=C(c1ccccc1)c1ccc2n1CCC2C(=O)O` (stereo not given) [KETOROLAC], the IC50 in series [1] is over 500 µM.

For the compound `CC(CCc1ccccc1)NCC(O)c1ccc(O)c(C(N)=O)c1` (stereo not given) [LABETALOL], the IC50 in [1] was over 500 µM. The inhibition at 0.5 h, 500 µM in series [2] was over 25%.

Turning to `CS(=O)(=O)CCNCc1ccc(-c2ccc3ncnc(Nc4ccc(OCc5cccc(F)c5)c(Cl)c4)c3c2)o1` [LAPATINIB], the IC50 in series [1] is 380 µM.

Take `COC(=O)C1=C(C)NC(C)=C(C(=O)OC)C1c1ccccc1[N+](=O)[O-]` [NIFEDIPINE]: the IC50 in series [1] is over 500 µM.

In the case of `Fc1ccc([C@@H]2CCNC[C@H]2COc2ccc3c(c2)OCO3)cc1` [PAROXETINE], the IC50 in series [1] came out at 130 µM.

For the compound `CC[C@H](C)C(=O)O[C@H]1C[C@H](O)C=C2C=C[C@H](C)[C@H](CC[C@@H](O)C[C@@H](O)CC(=O)O)[C@H]21` [PRAVASTATIN], the IC50 in series [1] is over 500 µM.

With `CC(C)NCC(O)COc1cccc2ccccc12` (stereo not given) [PROPRANOLOL], the Drug uptake result in series [5], in [6], in [7], in series [8], in series [9] and in [10] was “Not Active” in each case. For the same compound, the Drug uptake entry in [11] is “Not Active”; in series [12] it was “Not Active”; in series [13] it was “Active”; in series [14], “Not Active”; in series [15] it was “Not Active”; in series [16], “Not Active”. In addition, the Drug uptake in series [3] is on record as 189 pmol; in series [17], “Active”; in series [18], “Not Active”; in [19], “Active”; in [20], “Not Active”; in [21] it was “Not Active”. Also, the Drug uptake result in [22] is on record as “Active”; in series [4], “Not Active”.

Consider `CCN1CCC[C@H]1CNC(=O)c1c(O)c(Cl)cc(Cl)c1OC` [RACLOPRIDE], for which the IC50 in series [1] was over 500 µM.

Regarding `CC(C)c1nc(N(C)S(C)(=O)=O)nc(-c2ccc(F)cc2)c1/C=C/[C@@H](O)C[C@@H](O)CC(=O)O` [ROSUVASTATIN], in series [1], the IC50 was over 500 µM.

As to `CN1C(C(=O)Nc2ccccn2)=C(O)c2sccc2S1(=O)=O` [TENOXICAM], in series [1], the IC50 is over 500 µM.
